# Legend:
# Aspergillus niger = test: In vitro antifungal MIC, poison plate technique; type: cell-based
# Staphylococcus aureus = test: In vitro antibacterial MIC determination; type: cell-based
# In short: (§1)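 Bacteria grown on nutrient agar, subcultured to log phase in nutrient broth, then diluted in sterile saline to about 10^5–10^6 CFU mL−1. Test compounds diluted in acetone, DMSO or diethyl ether (ether preferred). Saturated disks placed on spread-plated inoculum and incubated at 37 °C for 24 h. MIC determined across different compound concentrations, with streptomycin as standard.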
# Pseudomonas aeruginosa = test: In vitro antibacterial MIC determination; type: cell-based
# In short: as §1
# RAW 264.7 cells [1] = test: Nitrite; type: cell-based, murine; conditions: RAW 264.7, 100 μM and 200 μM pre-treatment; Fig. 5
# In short: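 RAW 264.7 cells (1 × 10^6) seeded in flasks and left to adhere overnight. Pretreated 1 h with test compound (100 or 200 μM), then 100 μM LPS for 24 h at 37 °C, 5% CO2. Supernatant mixed with an equal volume of Griess reagent (0.1% naphthylethylenediamine and 1% sulfanilamide, 1:1, in 5% phosphoric acid) for 10 min in the dark at room temperature; A540 read. Nitrite quantified from a NaNO2 standard curve (0.1–6.25 μM), expressed as μmol NO2−/mg protein. Triplicates.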
# COX-2 = target: T1, COX-2 (Ovis aries, UniProt P79208); test: Colorimetric COX; type: biochemical, ovine; conditions: read-out: % inhibition of COX, COX-2
# T1 sequence (P79208 17-603): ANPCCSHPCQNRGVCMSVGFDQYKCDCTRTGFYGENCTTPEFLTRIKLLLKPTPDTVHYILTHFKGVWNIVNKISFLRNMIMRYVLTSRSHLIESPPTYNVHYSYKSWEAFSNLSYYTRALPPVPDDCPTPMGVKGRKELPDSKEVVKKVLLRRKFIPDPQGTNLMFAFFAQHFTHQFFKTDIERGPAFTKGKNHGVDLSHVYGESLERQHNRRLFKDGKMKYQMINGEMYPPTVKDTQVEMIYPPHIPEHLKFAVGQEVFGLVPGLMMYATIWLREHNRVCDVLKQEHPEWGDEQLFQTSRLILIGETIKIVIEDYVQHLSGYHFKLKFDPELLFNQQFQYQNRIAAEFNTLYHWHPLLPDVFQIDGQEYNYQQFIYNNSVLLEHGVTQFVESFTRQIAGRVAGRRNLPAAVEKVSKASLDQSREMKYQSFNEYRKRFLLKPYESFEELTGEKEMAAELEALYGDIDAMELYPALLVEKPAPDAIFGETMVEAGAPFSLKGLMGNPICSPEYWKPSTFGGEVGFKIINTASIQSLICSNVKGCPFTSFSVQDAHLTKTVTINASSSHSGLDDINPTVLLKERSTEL
# Aspergillus flavus = test: In vitro antifungal MIC, poison plate technique; type: cell-based
# [2] = tested on: cotton pellet induced granuloma; test: Cotton pellets induced granuloma assay; type: in vivo; conditions: rat, 100 mg kg^−1 p.o. for 8 d, mean ± SEM
# In short: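 Two sterile 10 mg cotton pellets implanted ventrally in rats, six per group. […] On day 9 rats were killed under excess ether. Pellets were freed of tissue and weighed wet, then dried at 55 °C for 6 h or to constant weight. Granuloma equals dry weight minus cotton weight. Mean ± SEM.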
# Escherichia coli = test: In vitro antibacterial MIC determination; type: cell-based
# In short: as §1
# COX-1 = target: T2, COX-1 (Ovis aries, UniProt P05979); test: Colorimetric COX; type: biochemical, ovine; conditions: read-out: % inhibition of COX, COX-1
# T2 sequence (P05979 25-600): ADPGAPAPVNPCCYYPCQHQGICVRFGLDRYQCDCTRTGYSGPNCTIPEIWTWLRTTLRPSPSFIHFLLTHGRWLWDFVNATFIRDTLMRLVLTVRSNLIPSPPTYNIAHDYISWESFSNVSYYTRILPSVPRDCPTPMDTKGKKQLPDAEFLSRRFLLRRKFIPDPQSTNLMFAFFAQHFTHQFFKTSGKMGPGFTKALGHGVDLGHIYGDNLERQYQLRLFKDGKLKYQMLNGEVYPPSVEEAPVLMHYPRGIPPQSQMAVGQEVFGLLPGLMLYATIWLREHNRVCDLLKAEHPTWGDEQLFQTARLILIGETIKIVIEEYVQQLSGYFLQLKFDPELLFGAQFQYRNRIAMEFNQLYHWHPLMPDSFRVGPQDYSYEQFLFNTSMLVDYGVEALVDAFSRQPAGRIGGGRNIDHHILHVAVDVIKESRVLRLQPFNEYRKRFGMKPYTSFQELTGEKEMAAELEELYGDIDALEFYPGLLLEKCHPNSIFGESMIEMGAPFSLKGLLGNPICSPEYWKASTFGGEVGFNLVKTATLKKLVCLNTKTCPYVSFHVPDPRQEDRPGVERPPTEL
# [3] = tested on: carrageenan-induced paw edema; test: Carrageenan induced hind paw edema assay; type: in vivo; conditions: rat, 100 mg kg^−1 p.o., mean ± SEM
# In short: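 Rats, six per group, acclimatized one week (25 ± 2 °C, 12 h light/dark, standard pellets, water ad libitum). […] Paw volume measured by plethysmometer displacement to the lateral malleolus at 1, 3 and 6 h. Mean ± SEM.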
# Rhizopus arrhizus = test: In vitro antifungal MIC, poison plate technique; type: cell-based
# Bacillus subtillis = test: In vitro antibacterial MIC determination; type: cell-based
# In short: as §1
# RAW 264.7 cells [4] = test: MTT assay, LPS-induced inflammation in RAW 264.7; type: cell-based, murine; conditions: RAW 264.7, pre-treatment 100 μM and 200 μM, then LPS; Fig. 4
# In short: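 Mouse RAW 264.7 macrophages kept in high-glucose DMEM with 10% heat-inactivated FBS and 1% penicillin–streptomycin at 37 °C, 5% CO2. Cells seeded at 5 × 10^5 cells per mL, pretreated 1 h with test compound (100 or 200 μM), then stimulated with […] for 24 h. Medium replaced; 0.5 mg mL−1 MTT for 3 h; formazan dissolved in DMSO; OD read at 540 nm. Percent inflammation derived by subtracting percent viability relative to control.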
MIC (Staphylococcus aureus),MIC (Pseudomonas aeruginosa),MIC (Escherichia coli),MIC (Bacillus subtillis),Structure (SMILES),MIC (Aspergillus niger),inhibition of LPS-induced NO production (RAW 264.7 cells [1]),inhibition at 100 µM (COX-2),inhibition at 200 µM (COX-2),MIC (Aspergillus flavus),"Weight, Dry (cotton pellet) [2]","Weight, Wet (cotton pellet) [2]",inhibition at 100 µM (COX-1),inhibition at 200 µM (COX-1),Paw volume ([3]; 1 h after carrageenan),Paw volume ([3]; 3 h after carrageenan),Paw volume ([3]; 6 h after carrageenan),MIC (Rhizopus arrhizus),anti-inflammatory activity against LPS induced cell death / inflammation (MTT) (RAW 264.7 cells [4])
18.6 ± 1.07 mg/L,28.2 ± 0.8 mg/L,26.4 ± 1.12 mg/L,25.4 ± 0.48 mg/L,"[H]/N=C(/N)N[C@H]1[C@H](O)[C@@H](O)[C@H](O[C@@H]2O[C@@H](C)[C@](O)(C=O)[C@H]2O[C@@H]2O[C@@H](CO)[C@H](O)[C@@H](O)[C@@H]2NC)[C@@H](N/C(N)=N\[H])[C@@H]1O [Streptomycin, reference compound]",–,–,–,–,–,–,–,–,–,–,–,–,–,–
21.9 ± 0.33 mg/L,31.9 ± 1.04 mg/L,30.1 ± 0.72 mg/L,31.6 ± 1.03 mg/L,"O=S(=O)(NC[C@@H](O)[C@@H]1CCc2cc(F)ccc2O1)c1ccc(F)cc1 [Compound 8a, N-((R)-2-((S)-6-Fluorochroman-2-yl)-2-hydroxyethyl)-4-fluorobenzenesulfonamide]",22.3 ± 0.27 mg/L,–,23.5 ± 0.55%,38.64 ± 0.33%,23.1 ± 0.25 mg/L,–,–,37.3 ± 0.32%,45.5 ± 0.77%,–,–,–,22.8 ± 0.54 mg/L,–
20.32 ± 0.06 mg/L,30.36 ± 0.22 mg/L,21.1 ± 0.45 mg/L,26 ± 0.42 mg/L,"O=C(NC[C@@H](O)[C@@H]1CCc2cc(F)ccc2O1)OCC(Cl)(Cl)Cl [Compound 9b, 2,2,2-Trichloroethyl ((R)-2-((S)-6-fluorochroman-2-yl)-2-hydroxyethyl)carbamate]",24.7 ± 0.7 mg/L,–,37.7 ± 0.35%,63.6 ± 0.32%,23.8 ± 0.67 mg/L,–,–,43.1 ± 0.8%,69.02 ± 0.5%,0.76 ± 0.48 mL,0.88 ± 0.16 mL,1.50 ± 0.25 mL,19.2 ± 0.48 mg/L,–

Structure (SMILES),MIC (Staphylococcus aureus),MIC (Pseudomonas aeruginosa),MIC (Escherichia coli),MIC (Bacillus subtillis),MIC (Aspergillus niger),inhibition of LPS-induced NO production (RAW 264.7 cells [1]),inhibition at 100 µM (COX-2),inhibition at 200 µM (COX-2),MIC (Aspergillus flavus),"Weight, Dry (cotton pellet) [2]","Weight, Wet (cotton pellet) [2]",inhibition at 100 µM (COX-1),inhibition at 200 µM (COX-1),Paw volume ([3]; 1 h after carrageenan),Paw volume ([3]; 3 h after carrageenan),Paw volume ([3]; 6 h after carrageenan),MIC (Rhizopus arrhizus),anti-inflammatory activity against LPS induced cell death / inflammation (MTT) (RAW 264.7 cells [4])
"O=S(=O)(NC[C@@H](O)[C@@H]1CCc2cc(F)ccc2O1)c1cccc(C(F)(F)F)c1 [Compound 8e, N-((R)-2-((S)-6-Fluorochroman-2-yl)-2-hydroxyethyl)-3-(trifluoromethyl)benzenesulfonamide]",20.4 ± 0.62 mg/L,26.7 ± 0.88 mg/L,26.3 ± 0.28 mg/L,19.7 ± 0.36 mg/L,11.7 ± 0.35 mg/L,strong inhibition,35.55 ± 0.22%,57.72 ± 0.36%,14.1 ± 0.55 mg/L,76.45 ± 1.95 mg,152.40 ± 1.57 mg,48.4 ± 0.84%,71.55 ± 0.15%,0.68 ± 0.96 mL,0.74 ± 0.29 mL,1.19 ± 0.65 mL,16.6 ± 0.52 mg/L,strong anti-inflammatory activity
"O=S(=O)(NC[C@@H](O)[C@@H]1CCc2cc(F)ccc2O1)c1cccs1 [Compound 8c, N-((R)-2-((S)-6-Fluorochroman-2-yl)-2-hydroxyethyl)thiophene-2-sulfonamide]",19.7 ± 0.62 mg/L,22.2 ± 0.63 mg/L,17.1 ± 0.47 mg/L,21.6 ± 0.44 mg/L,18.1 ± 0.46 mg/L,strong inhibition,40.4 ± 0.1%,61.2 ± 0.72%,16.7 ± 0.7 mg/L,91.30 ± 1.72 mg,148.62 ± 1.85 mg,51.1 ± 0.62%,70.07 ± 0.7%,0.60 ± 0.64 mL,0.88 ± 0.31 mL,1.11 ± 0.13 mL,22.2 ± 0.83 mg/L,strong anti-inflammatory activity

# Source: PMC8694313 (RSC Advances, 2021)
